Measured values taken from ChEMBL document CHEMBL4765413, “Discovery of novel anti-angiogenesis agents. Part 11: Development of PROTACs based on active molecules with potency of promoting vascular normalization” (Eur J Med Chem, 2020).
pIC50: −log10 of the molar value.

Tests used:
EA.hy 926 = experiment: Antiangiogenic activity in human EA.hy 926 cells measured after 24 hrs by MTT assay; details: EA.hy 926, 24 h
[1] = molecular target: Vascular endothelial growth factor receptor 2 (Homo sapiens, UniProt P35968); experiment: Inhibition of recombinant human N-terminal GST-tagged VEGFR2 (789 to end residues) expressed in baculovirus infected Sf9 insect cells using Poly (4:1 Glu, Tyr) as substrate incubated for 1 hr by ADP-Glo luminescent assay
HEK293 = experiment: Cytotoxicity against HEK293 cells measured after 24 hrs by MTT assay; format: cell-based; details: human, hek293, 24 h
[2] = molecular target: von Hippel-Lindau disease tumor suppressor/Vascular endothelial growth factor receptor 2 (Homo sapiens) (UniProt P35968+P40337); experiment: Protac activity at VHL/VEGFR2 in human EA.hy 926 cells assessed as induction of VEGFR2 degradation at 80 uM measured after 72 hrs by Western blot analysis relative to control; format: cell-based
In short: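 EA.hy926 cells were exposed to DMSO vehicle or test compound, then lysed in SDS sample buffer and normalized by BCA protein assay. Equal protein amounts were run on SDS-PAGE and transferred to PVDF. Membranes were blocked in 5% milk/TBS-Tween and probed with anti-VEGFR-2 (1:500), with GAPDH (1:10000) as loading control. Detection used HRP secondary and ECL, with densitometric quantification.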

Chain of Vascular endothelial growth factor receptor 2 (P35968 whole entry): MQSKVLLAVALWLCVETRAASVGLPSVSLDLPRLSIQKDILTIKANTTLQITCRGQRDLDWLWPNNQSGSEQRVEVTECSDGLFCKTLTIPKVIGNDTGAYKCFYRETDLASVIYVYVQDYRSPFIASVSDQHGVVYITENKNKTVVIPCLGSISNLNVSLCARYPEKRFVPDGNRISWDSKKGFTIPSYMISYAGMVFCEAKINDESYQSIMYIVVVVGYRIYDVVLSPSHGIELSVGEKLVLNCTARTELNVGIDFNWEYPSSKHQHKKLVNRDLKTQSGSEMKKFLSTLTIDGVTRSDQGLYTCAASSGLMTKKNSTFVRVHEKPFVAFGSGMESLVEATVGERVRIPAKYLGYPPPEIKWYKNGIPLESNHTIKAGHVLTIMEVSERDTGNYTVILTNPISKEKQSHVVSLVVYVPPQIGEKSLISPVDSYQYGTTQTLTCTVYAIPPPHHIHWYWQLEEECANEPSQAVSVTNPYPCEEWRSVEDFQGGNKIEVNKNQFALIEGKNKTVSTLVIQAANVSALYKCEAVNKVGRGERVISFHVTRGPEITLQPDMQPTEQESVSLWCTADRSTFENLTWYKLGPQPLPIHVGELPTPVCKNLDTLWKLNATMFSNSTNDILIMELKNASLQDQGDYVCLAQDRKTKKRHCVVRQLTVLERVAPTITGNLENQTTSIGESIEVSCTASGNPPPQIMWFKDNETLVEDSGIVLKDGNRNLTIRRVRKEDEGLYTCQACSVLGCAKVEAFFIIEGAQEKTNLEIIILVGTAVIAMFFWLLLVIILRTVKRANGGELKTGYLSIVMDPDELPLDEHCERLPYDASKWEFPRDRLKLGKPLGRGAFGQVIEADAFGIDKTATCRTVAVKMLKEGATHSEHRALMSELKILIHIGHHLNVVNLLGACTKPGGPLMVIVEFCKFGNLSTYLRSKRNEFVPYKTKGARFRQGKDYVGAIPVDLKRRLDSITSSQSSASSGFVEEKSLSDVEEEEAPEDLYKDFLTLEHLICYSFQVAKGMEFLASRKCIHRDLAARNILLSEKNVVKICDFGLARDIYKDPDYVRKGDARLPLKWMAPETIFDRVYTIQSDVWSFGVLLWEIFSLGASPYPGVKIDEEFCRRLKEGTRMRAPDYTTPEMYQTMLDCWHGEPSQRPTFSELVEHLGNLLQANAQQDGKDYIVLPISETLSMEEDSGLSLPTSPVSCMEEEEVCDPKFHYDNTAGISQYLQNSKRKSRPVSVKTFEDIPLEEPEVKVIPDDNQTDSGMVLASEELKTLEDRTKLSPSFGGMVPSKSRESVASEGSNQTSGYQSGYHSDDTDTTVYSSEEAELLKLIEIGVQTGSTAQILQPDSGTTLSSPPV
Chain of von Hippel-Lindau disease tumor suppressor/Vascular endothelial growth factor receptor 2 (Homo sapiens) (P35968 20-1356 limits assumed): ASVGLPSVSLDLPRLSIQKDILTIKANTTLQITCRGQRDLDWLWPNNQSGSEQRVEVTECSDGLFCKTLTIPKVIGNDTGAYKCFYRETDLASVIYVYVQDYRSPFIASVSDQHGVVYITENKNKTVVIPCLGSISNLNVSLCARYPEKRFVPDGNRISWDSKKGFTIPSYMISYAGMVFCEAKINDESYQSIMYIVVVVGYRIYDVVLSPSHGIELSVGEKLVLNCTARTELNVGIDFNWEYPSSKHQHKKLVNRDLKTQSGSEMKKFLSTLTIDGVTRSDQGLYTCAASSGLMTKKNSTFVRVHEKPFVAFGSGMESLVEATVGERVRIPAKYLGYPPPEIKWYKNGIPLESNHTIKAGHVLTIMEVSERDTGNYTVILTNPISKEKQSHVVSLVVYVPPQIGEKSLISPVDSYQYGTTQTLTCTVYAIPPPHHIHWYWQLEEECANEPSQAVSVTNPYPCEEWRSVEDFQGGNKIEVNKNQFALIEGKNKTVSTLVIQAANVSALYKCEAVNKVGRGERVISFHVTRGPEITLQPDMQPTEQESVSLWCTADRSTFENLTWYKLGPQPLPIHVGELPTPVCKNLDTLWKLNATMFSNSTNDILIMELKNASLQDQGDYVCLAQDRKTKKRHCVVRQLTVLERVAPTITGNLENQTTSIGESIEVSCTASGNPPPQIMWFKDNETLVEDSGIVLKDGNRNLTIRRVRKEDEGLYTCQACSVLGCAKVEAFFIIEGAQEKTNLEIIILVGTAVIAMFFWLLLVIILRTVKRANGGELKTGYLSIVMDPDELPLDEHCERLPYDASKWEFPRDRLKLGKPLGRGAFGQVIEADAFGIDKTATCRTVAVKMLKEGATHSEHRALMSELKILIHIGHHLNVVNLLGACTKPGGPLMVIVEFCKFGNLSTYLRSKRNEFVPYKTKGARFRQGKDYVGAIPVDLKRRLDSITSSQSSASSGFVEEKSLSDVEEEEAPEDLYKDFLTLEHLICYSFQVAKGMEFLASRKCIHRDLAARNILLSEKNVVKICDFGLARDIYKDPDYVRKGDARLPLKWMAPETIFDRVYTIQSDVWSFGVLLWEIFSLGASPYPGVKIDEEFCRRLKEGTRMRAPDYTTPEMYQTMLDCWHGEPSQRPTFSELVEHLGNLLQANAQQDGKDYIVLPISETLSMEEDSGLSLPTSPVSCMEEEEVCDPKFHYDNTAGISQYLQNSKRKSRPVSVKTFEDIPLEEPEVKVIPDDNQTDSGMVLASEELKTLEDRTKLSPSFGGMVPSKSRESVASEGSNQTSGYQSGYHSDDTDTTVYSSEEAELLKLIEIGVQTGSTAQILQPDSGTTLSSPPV
Chain of von Hippel-Lindau disease tumor suppressor/Vascular endothelial growth factor receptor 2 (Homo sapiens) (P40337 whole entry partner): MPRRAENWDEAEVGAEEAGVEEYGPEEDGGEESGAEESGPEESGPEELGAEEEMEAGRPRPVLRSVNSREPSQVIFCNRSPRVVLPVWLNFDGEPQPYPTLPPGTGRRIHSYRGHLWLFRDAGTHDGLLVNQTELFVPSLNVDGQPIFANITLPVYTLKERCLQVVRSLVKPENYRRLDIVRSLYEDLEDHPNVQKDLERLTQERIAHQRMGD

Row | Compound | pIC50 (EA.hy 926) | pIC50 [1] | Activity (HEK293) | Activity [2] [%]
1 | Cc1ccc(F)c(NC(=O)Nc2ccc(-c3cccc4[nH]nc(N)c34)cc2)c1 [LINIFANIB] | 5.61 |  |  | 
2 | Cc1ncsc1-c1ccc(CNC(=O)[C@@H]2C[C@@H](O)CN2C(=O)[C@@H](NC(=O)CCCCCCCCCCCCCCC(=O)n2nc(N)c3c(-c4cccc(NC(=O)Nc5cccc(C(C)C)c5)c4)cccc32)C(C)(C)C)cc1 | < 4.00 | < 6.00 | Non-Toxic | 
3 | Cc1ccc(F)c(NC(=O)Nc2ccc(-c3cccc4c3c(N)nn4C(=O)CCCCCCCCCCCCCCC(=O)N[C@H](C(=O)N3C[C@H](O)C[C@H]3C(=O)NCc3ccc(-c4scnc4C)cc3)C(C)(C)C)cc2)c1 |  | 7.09 | Non-Toxic | 
4 | Cc1ncsc1-c1ccc(CNC(=O)[C@@H]2C[C@@H](O)CN2C(=O)[C@@H](NC(=O)CCCCCCCCCCC(=O)n2nc(N)c3c(-c4cccc(NC(=O)Nc5cccc(C(C)C)c5)c4)cccc32)C(C)(C)C)cc1 | 4.48 | 6.68 | Non-Toxic | 70
